In ChEMBL document CHEMBL4706563, “Triphenylethylene analogues: Design, synthesis and evaluation of antitumor activity and topoisomerase inhibitors” (Eur J Med Chem, 2020):
Active and inactive are the calls of the source. The rule behind the calls is not given here.

Legend:
Assay type in all cases: functional
SR = experiment: Antiproliferative activity against human SR cells assessed as growth inhibition at 10 uM relative to control; settings: read-out: GI
Procedure, shortened: (§1)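 NCI 60 human tumour cell line panel screen. Compounds tested at a single dose and growth inhibition (%) determined for each line.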

CCRF-CEM = experiment: Antiproliferative activity against human CCRF-CEM cells assessed as growth inhibition at 10 uM relative to control; settings: read-out: GI
Procedure, shortened: (§2)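 Single-dose screen run by the US National Cancer Institute across its 60-human tumour cell line panel. Each compound was tested at one concentration. Percent growth inhibition was recorded for each cell line.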

HL-60(TB) = experiment: Antiproliferative activity against human HL-60(TB) cells assessed as growth inhibition at 10 uM relative to control; settings: read-out: GI
K562 = experiment: Antiproliferative activity against human K562 cells assessed as growth inhibition at 10 uM relative to control; settings: read-out: GI; procedure, shortened: as §2
MOLT-4 = experiment: Antiproliferative activity against human MOLT-4 cells assessed as growth inhibition at 10 uM relative to control; settings: read-out: GI; procedure, shortened: as §2
EKVX = experiment: Antiproliferative activity against human EKVX cells assessed as growth inhibition at 10 uM relative to control; settings: read-out: GI; procedure, shortened: as §2
HOP-62 = experiment: Antiproliferative activity against human HOP-62 cells assessed as growth inhibition at 10 uM relative to control; settings: read-out: GI; procedure, shortened: as §2
HOP-92 = experiment: Antiproliferative activity against human HOP-92 cells assessed as growth inhibition at 10 uM relative to control; settings: read-out: GI; procedure, shortened: as §2
NCI-H23 = experiment: Antiproliferative activity against human NCI-H23 cells assessed as growth inhibition at 10 uM relative to control; settings: read-out: GI; procedure, shortened: as §2
NCI-H322M = experiment: Antiproliferative activity against human NCI-H322M cells assessed as growth inhibition at 10 uM relative to control; settings: read-out: GI; procedure, shortened: as §2
NCI-H460 = experiment: Antiproliferative activity against human NCI-H460 cells assessed as growth inhibition at 10 uM relative to control; settings: read-out: GI; procedure, shortened: as §2
NCI-H522 = experiment: Antiproliferative activity against human NCI-H522 cells assessed as growth inhibition at 10 uM relative to control; settings: read-out: GI; procedure, shortened: as §2
COLO 205 = experiment: Antiproliferative activity against human COLO 205 cells assessed as growth inhibition at 10 uM relative to control; settings: read-out: GI; procedure, shortened: as §2
HCT-116 = experiment: Antiproliferative activity against human HCT-116 cells assessed as growth inhibition at 10 uM relative to control; procedure, shortened: as §2
HCT-15 = experiment: Antiproliferative activity against human HCT-15 cells assessed as growth inhibition at 10 uM relative to control; settings: read-out: GI; procedure, shortened: as §2
KM12 = experiment: Antiproliferative activity against human KM12 cells assessed as growth inhibition at 10 uM relative to control; settings: read-out: GI; procedure, shortened: as §2
SW-620 = experiment: Antiproliferative activity against human SW-620 cells assessed as growth inhibition at 10 uM relative to control; settings: read-out: GI; procedure, shortened: as §1
SF-539 = experiment: Antiproliferative activity against human SF-539 cells assessed as growth inhibition at 10 uM relative to control; settings: read-out: GI; procedure, shortened: as §2
SNB-19 = experiment: Antiproliferative activity against human SNB-19 cells assessed as growth inhibition at 10 uM relative to control; settings: read-out: GI; procedure, shortened: as §1
SNB-75 = experiment: Antiproliferative activity against human SNB-75 cells assessed as growth inhibition at 10 uM relative to control; settings: read-out: GI; procedure, shortened: as §1
U-251 = experiment: Antiproliferative activity against human U251 cells assessed as growth inhibition at 10 uM relative to control; settings: read-out: GI; procedure, shortened: as §1
Malme-3M = experiment: Antiproliferative activity against human Malme-3M cells assessed as growth inhibition at 10 uM relative to control; settings: read-out: GI; procedure, shortened: as §2
M14 = experiment: Antiproliferative activity against human M14 cells assessed as growth inhibition at 10 uM relative to control; settings: read-out: GI; procedure, shortened: as §2
SK-MEL-5 = experiment: Antiproliferative activity against human SK-MEL-5 cells assessed as growth inhibition at 10 uM relative to control; settings: read-out: GI; procedure, shortened: as §1
UACC-257 = experiment: Antiproliferative activity against human UACC-257 cells assessed as growth inhibition at 10 uM relative to control; settings: read-out: GI; procedure, shortened: as §1
IGROV-1 = experiment: Antiproliferative activity against human IGROV-1 cells assessed as growth inhibition at 10 uM relative to control; settings: read-out: GI; procedure, shortened: as §2
OVCAR-3 = experiment: Antiproliferative activity against human OVCAR-3 cells assessed as growth inhibition at 10 uM relative to control; settings: read-out: GI; procedure, shortened: as §2
OVCAR-4 = experiment: Antiproliferative activity against human OVCAR-4 cells assessed as growth inhibition at 10 uM relative to control; settings: read-out: GI; procedure, shortened: as §2
NCI/ADR-RES = experiment: Antiproliferative activity against human NCI/ADR-RES cells assessed as growth inhibition at 10 uM relative to control; settings: read-out: GI; procedure, shortened: as §2
SK-OV-3 = experiment: Antiproliferative activity against human SK-OV-3 cells assessed as growth inhibition at 10 uM relative to control; settings: read-out: GI; procedure, shortened: as §1
786-0 = experiment: Antiproliferative activity against human 786-0 cells assessed as growth inhibition at 10 uM relative to control; settings: read-out: GI; procedure, shortened: as §2
A498 = experiment: Antiproliferative activity against human A498 cells assessed as growth inhibition at 10 uM relative to control; settings: read-out: GI; procedure, shortened: as §2
ACHN = experiment: Antiproliferative activity against human ACHN cells assessed as growth inhibition at 10 uM relative to control; settings: read-out: GI; procedure, shortened: as §2
CAKI-1 = experiment: Antiproliferative activity against human CAKI-1 cells assessed as growth inhibition at 10 uM relative to control; settings: read-out: GI; procedure, shortened: as §2
PC-3 = experiment: Antiproliferative activity against human PC-3 cells assessed as growth inhibition at 10 uM relative to control; settings: read-out: GI; procedure, shortened: as §2
MDA-MB-231 = experiment: Antiproliferative activity against human MDA-MB-231 cells assessed as growth inhibition at 10 uM relative to control; settings: read-out: GI; procedure, shortened: as §2
Hs-578T = experiment: Antiproliferative activity against human Hs-578T cells assessed as growth inhibition at 10 uM relative to control; settings: read-out: GI; procedure, shortened: as §2
BT-549 = experiment: Antiproliferative activity against human BT-549 cells assessed as growth inhibition at 10 uM relative to control; procedure, shortened: as §2
T47D = experiment: Antiproliferative activity against human T47D cells assessed as growth inhibition at 10 uM relative to control; settings: read-out: GI; procedure, shortened: as §1
Leukemia cell = experiment: Antiproliferative activity against human leukemia cells
[1] = Antiproliferative activity against human Non-small cell lung cancer cells; settings: Non-small cell lung cancer cell line
[2] = Antiproliferative activity against human CNS cancer cells; settings: CNS cell
[3] = Antiproliferative activity against human Melanoma cells; settings: Melanoma cell line
[4] = Antiproliferative activity against human ovarian cancer cells; settings: Ovarian cancer cell line
[5] = Antiproliferative activity against human renal cancer cells; settings: Renal cancer cell line
[6] = Antiproliferative activity against human prostate cancer cells; settings: Prostate tumor cell line
[7] = Antiproliferative activity against human breast cancer cells; settings: Breast cancer cell line
[8] = read-out: LC50 (the source's name)

C/C(=C(/c1ccccc1)c1ccc(OCC(O)CNCCN2CCOCC2)cc1)c1ccccc1 (stereo not drawn)
inhibition of growth at 10 µM (SR): 99.3% | inhibition of growth at 10 µM (CCRF-CEM): 43.5% | inhibition of growth at 10 µM (HL-60(TB)): 71% | inhibition of growth at 10 µM (K562): 97.6% | inhibition of growth at 10 µM (MOLT-4): 59% | inhibition of growth at 10 µM (EKVX): 17.2% | inhibition of growth at 10 µM (HOP-62): 25.1% | inhibition of growth at 10 µM (HOP-92): 40.9% | inhibition of growth at 10 µM (NCI-H23): 16.8% | inhibition of growth at 10 µM (NCI-H322M): 27.3% | inhibition of growth at 10 µM (NCI-H460): 82.4% | inhibition of growth at 10 µM (NCI-H522): 55.5% | inhibition of growth at 10 µM (COLO 205): -64.5% | growth inhibition (GI) (HCT-116): inactive | inhibition of growth at 10 µM (HCT-15): 95.5% | inhibition of growth at 10 µM (KM12): 45.7% | inhibition of growth at 10 µM (SW-620): 51% | inhibition of growth at 10 µM (SF-539): 27.2% | inhibition of growth at 10 µM (SNB-19): 8.8% | inhibition of growth at 10 µM (SNB-75): 34.2% | inhibition of growth at 10 µM (U-251): 67.4% | inhibition of growth at 10 µM (Malme-3M): -71.7% | inhibition of growth at 10 µM (M14): 7.31% | inhibition of growth at 10 µM (SK-MEL-5): 71% | inhibition of growth at 10 µM (UACC-257): -27.5% | inhibition of growth at 10 µM (IGROV-1): 36.6% | inhibition of growth at 10 µM (OVCAR-3): 22.1% | inhibition of growth at 10 µM (OVCAR-4): 29.8% | inhibition of growth at 10 µM (NCI/ADR-RES): 19.8% | inhibition of growth at 10 µM (SK-OV-3): 4.57% | inhibition of growth at 10 µM (786-0): 2.44% | inhibition of growth at 10 µM (A498): 20.1% | inhibition of growth at 10 µM (ACHN): 18.6% | inhibition of growth at 10 µM (CAKI-1): 32.1% | inhibition of growth at 10 µM (PC-3): 34.5% | inhibition of growth at 10 µM (MDA-MB-231): 70.6% | inhibition of growth at 10 µM (Hs-578T): 29.5% | growth inhibition (GI) (BT-549): inactive | inhibition of growth at 10 µM (T47D): 10.7% | GI50 (Leukemia cell): 2.19 µM | LC50 (concentration killing 50% of cells) (Leukemia cell): 23.9 µM | TGI (Leukemia cell): 5.8 µM | GI50 [1]: 4.19 µM | TGI [1]: 12.2 µM | CC50 [1, 8]: 36.3 µM | GI50 [2]: 2.81 µM | TGI [2]: 9.9 µM | CC50 [2, 8]: 25.2 µM | GI50 [3]: 1.87 µM | LC50 [3]: 8.55 µM | TGI [3]: 3.74 µM | GI50 [4]: 5.2 µM | TGI [4]: 16.3 µM | CC50 [4, 8]: 45.8 µM | GI50 [5]: 2.4 µM | TGI [5]: 7.75 µM | CC50 [5, 8]: 22 µM | GI50 [6]: 3.57 µM | TGI [6]: 13 µM | CC50 [6, 8]: 38.5 µM | GI50 [7]: 3.69 µM | TGI [7]: 9.08 µM | CC50 [7, 8]: 29.1 µM
